Measurements as given in the EternaBench riboswitch data.

System: MS2 coat protein
Assay: apparent Kd, MS2 coat protein; higher = weaker binding; RNA-MaP array; FMN 200 µM where present
How it was run: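 Stalled E. coli RNA polymerase produced the designs on Illumina sequencing-chip clusters. SNAP-549-labelled MS2 coat protein was added from 0.7 or 1.5 nM, doubling to 3 µM, without and then with constant ligand, in 100 mM Tris-HCl pH 7.5, 80 mM KCl, 4 mM MgCl2, BSA, DTT, yeast tRNA and Tween-20. The apparent Kd is the median of filtered per-cluster fits of green signal normalised to red-channel RNA signal and control-cluster median Fmax.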

[1] = designed as: OFF switch for flavin mononucleotide, no ligand
[2] = ligand present: flavin mononucleotide, designed as: OFF switch for flavin mononucleotide
[3] = designed as: ON switch for flavin mononucleotide, no ligand
[4] = ligand present: flavin mononucleotide, designed as: ON switch for flavin mononucleotide

Sequence | apparent Kd [1] | apparent Kd [2] | apparent Kd [3] | apparent Kd [4]
AAAUUCUGAGGAUAUCGAUGUUUGUACAUGAGGAUCACCCAUGUCCUUUUUAUUUAAUCCCGAGAAGGCAGUGUAU | 29 nM | 25.8 nM |  | 
AAAUUGUGAGGAUAUUCGAUGUACUCGGAGACGAGUAUAUCGGAGAAGGCACAUGAGGAUCACCCAUGUUCCUU | 17.6 nM | 92.6 nM |  | 
AAAUUUAACGAAGGAUAUGGUUACAUGAGGAUCACCCAUGUAUAUUUUGUGAUCUUGUUAAAGUACCAGAAGGUCGUAUACAUA | 173 nM | 400 nM |  | 
AAAUUUUGUCAAGGAUAUGUAUAAAAGAGAAGAAAACAUGAGGAUCACCCAUGUAUAUGGUGGGAACAGAAGGUGAAUAAGUAA | 164 nM | 154 nM |  | 
AAAUUUUGUCAAGGAUAUGUAUAAAAGAGUUGAAAACAUGAGGAUCACCCAUGUAUAUGGUGGGAACAGAAGGUGAAUAAGUAA | 190 nM | 182 nM |  | 
AACAAACAUGAGGAUCACCCAUGUCAGGAUAUGGCGGCUAGUGUGCCACCGUACACUACCAGAAGGGACUGGGU | 212 nM | 151 nM |  | 
AACAAUCUAUCUGAGGAUAUUAUGAAAUAAACAUGAGGAUCACCCAUGUGCAGGAAAACUGCAUAUGAGAAGGCAGAUAGAUUGA |  |  | 428 nM | 18.5 nM
AACACAACAUGAAACAUGAGGAUCACCCAUGUUGUUUGUAAUCAGGAUAUGAUUUUAAUAAUGAAUUAGAAGGGAUAUGGAUUU |  |  | 28.9 nM | 36.9 nM
AACAGACAUGAGGAUCACCCAUGUAGAAUUAUGGGAGGAUAUACAAAGACGAGAGUCAGAGUAGAAGGCCUAGGAC |  |  | 46.5 nM | 29.9 nM
AACAGGACAGGAUAUACAUGAGGAUCACCCAUGUGAGAAUUAAGUAGAUUACCACAAAGUAGAAGGGUCCUGGA | 50.4 nM | 87.2 nM |  | 
AACAGGUUCACAUGAGGAUCACCCAUGUUAGCCUAACGUAGGAGAAGGACGGUAGCUGGGCUGACGUAGGAUAUCCUACUGUGA |  |  | 9.22 nM | 4.8 nM
AACAGUAGAGGAUAUACAUGAGGAUCACCCAUGUGAUUAUUACGUGGCGUACCACGAAGUAGAAGGCUACUGGA | 61 nM | 203 nM |  | 
AACAUGAGGAUCACCCAUGUCCCACCAGAAGGCUGGCGGUCGUGAGAAAGGCCACGACAAAUAACAGAGGAUAUGGUGAAUGCA |  |  | 101 nM | 19.1 nM
AACAUUGACAAGAAGGCAAACAUGAGGAUCACCCAUGUUCUGCAUGUAUAUUGAGGAUAUUGCCAAUGUAUGUGGAUCACCCAA | 6.76 nM | 14.8 nM |  | 
AACCACGUUAGAUUAAGCGUGACAUGAGGAUCACCCAUGUGUCAGGAUAUACAUGGGCGGGCCCAGUAGAAGGGACUUAAUAGC |  |  | 146 nM | 91 nM
AACCUAUUACAGAAGGCCAGCUACAUGAGGAUCACCCAUGUCGAGUCAUGGAGGAUAUGUAGUAAUUUACUCACAAAUAAGUGC |  |  | 33.6 nM | 5.16 nM
AACCUAUUACAGAAGGCCAGCUACAUGAGGAUCACCCAUGUCGAGUCAUGGAGGAUAUGUAGUAAUUUGCACGCGGACGAGUAC |  |  | 52.6 nM | 5.82 nM
AACGUGUGAGGAUAUGCCGUGCCCUUCCGGAAGGAGCGGGUGCAGAAGGCACAUGAGGAUCACCCAUGUCGGCA | 33.9 nM | 49.8 nM |  | 
AACGUGUGAGGAUAUUAGUUGUACGUCAAUAGACGUAUAAGUGAGAAGGCACAUGAGGAUCACCCAUGUUCCUG | 23.9 nM | 195 nM |  | 
AACUAUGAAUUGAUAGUGUCUGACAGAAGGCAAUAGGUUGUGACCGACAUGAGGAUCACCCAUGUUGAGGAUAUGUCUAGCUAC | 53.2 nM | 366 nM |  | 
AACUCACAUGAGGAUCACCCAUGUGAGGAUAUAUUAUUAUGGCUGUUAUGCUGUAGUGGUAGAAGGCGCGUGAU | 33.2 nM | 28.7 nM |  | 

Sequence | apparent Kd [1] | apparent Kd [2] | apparent Kd [3] | apparent Kd [4]
AACUCUGAGAAGGAUAUUCAAUGGGAAACGAUGGAAGAAGGUUUCACAUGAGGAUCACCCAUGUCGAAUAGUGA | 71.9 nM | 63.9 nM |  | 
AACUGACAUGAGGAUCACCCAUGUCAGGAUAUGACUUGAUAGAAAAAAAAAUAUCAUGUCAGAAGGGACAUGAA | 16.4 nM | 13.5 nM |  | 
AACUUGCGCACAGGAUAUCCACGGAGCGGACGUGGAGAAGGGUGACAUGAGGAUCACCCAUGUACGUAAGUCUAGAUCACUUCC |  |  | 198 nM | 19.1 nM
AAGAACUAAGGAUAUACAUGAGGAUCACCCAUGUCUUUUACAUGUUACUGGCCCGCAUGUAGAAGGUAGAAAAG | 78.6 nM | 135 nM |  | 
AAGAAGUAAGGAUAUGGCCGGGUCCCUGGGUUUGGACCCGGCUAGAAGGUACAUGAGGAUCACCCAUGUAAGAA | 14.7 nM | 15.4 nM |  | 
AAGAAGUCAGGAUAUGCAUGGCGGGACUUGCGUCGUGGCGUGCAGAAGGGACAUGAGGAUCACCCAUGUGGAGA | 124 nM | 249 nM |  | 
AAGAAGUGAGGAUAUACGCGAACAAAAAAAAAAAAGAAAGCGUAGAAGGCACAUGAGGAUCACCCAUGUCAAAA | 26.1 nM | 27.3 nM |  | 
AAGAAGUGAGGAUAUGUCUGUGCGAAAAAAAAAAAGUGCAGACAGAAGGCACAUGAGGAUCACCCAUGUCAAAA | 25.6 nM | 37.1 nM |  | 
AAGACACAUCUAGGAUAUGGUGAUGCUCAGAACACAUGAGGAUCACCCAUGUAGCUUGUGUAUAAUCAGAAGGAGAACCGUGUA |  |  | 36.4 nM | 259 nM
AAGAGAAAAGCAGGAUAUCUAUAGGCUCCUUAACAUGAGGAUCACCCAUGUAGAGAAGGGCUAAGACCGACUCUUCGGAGUUGA | 9.23 nM | 27.6 nM |  | 
AAGCAUUGGCUUCUCAUCUACAUGAGGAUCACCCAUGUCGGGAGAAGGAGGCUUUGACGACUAGCCUAGGAUAUCCUAACGUGC | 5.65 nM | 6.15 nM |  | 
AAGCGAGGGACAGGAUAUGCGGCGAAACUCGCCGCAGAAGGGUCGACAUGAGGAUCACCCAUGUCCUUACGCUCCAAGUAAAGG |  |  | 216 nM | 436 nM
AAGCGAGGGACAGGAUAUGCGGCGGAACUCGCCGCAGAAGGGUCGACAUGAGGAUCACCCAUGUCCUUACGCUCCAAGUAGAGG |  |  | 181 nM | 451 nM
AAGGAUAGAGGAUAUACAUAGAUACAGAUUCAUGUAGACCUACAUGAGGAUCACCCAUGUAGAAGGCUAUCCUA | 19.2 nM | 113 nM |  | 
AAGUAGAUCCGAGGAUAUACAAACCGGAAACGGUACAUGAGGAUCACCCAUGUAGAAGGCGGAUCUACAGGUACUAAAGUACCA | 5.33 nM | 8.68 nM |  | 
AAGUAGGCAGGAUAUACAUGAGGAUCACCCAUGUGCCCAUGAAAGGUACUUUCGAAAGGUAGAAGGGCCUACAA | 16.5 nM | 35.6 nM |  | 
AAGUCGGUAGAUAAUAAUGAUUACAUGAGGAUCACCCAUGUAUAGGAUAUCGUCAGGAAUACUGACGAGAAGGAUACAUCCGAC | 17.6 nM | 30 nM |  | 
AAGUCGUGAGGAUAUACAUGGAUAUACAUUUAUGUAGACCUACAUGAGGAUCACCCAUGUAGAAGGCACGAAUA | 45.4 nM | 115 nM |  | 
AAGUUAUUAGGAUAUACUUGUGCGAUUUAUACGUUGAUAUUACAUGAGGAUCACCCAUGUAGAAGGAAUAAAAA | 20.8 nM | 17.4 nM |  | 
AAGUUUGUACGAGGAUAUCAGUUGUAUCUAAAUUCAACAUGAGGAUCACCCAUGUUGCAAUAGGGUGAGAAGGCGUGUGGGCAA |  |  | 44.6 nM | 37.9 nM
AAGUUUGUACGAGGAUAUCAGUUGUUUCUAAAUUCAACAUGAGGAUCACCCAUGUAGCAAUGGAGUGAGAAGGCGUGUGGGCAA |  |  | 457 nM | 240 nM
